From ChEMBL document CHEMBL1126822, “7 alpha-Methyl- and 11 beta-ethoxy-substitution of [125I]-16 alpha-iodoestradiol: effect on estrogen receptor-mediated target tissue uptake” (J Med Chem, 1993)

Legend:
Rattus norvegicus [1] = assay: Tissue uptake (muscle) of [125I]- after administration of [125I]-labeled compound to immature female rats (n=3) in the absence of 60 microg coinjected estradiol after 24 hours; assay type: ADME, organism-based; conditions: in vivo
In short: (§1)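 Immature female Fischer rats, 24 days old, 55-60 g, unanesthetized in retention cages, given HPLC-purified 125I-labeled steroid (3 μCi, 111 kBq) via lateral tail vein in 200 μL of 9% ethanol-saline with 1% Tween-80. The blocking group was coinjected with 60 μg unlabeled estradiol and sampled at 1 h. Animals were killed under ether at 0.5-24 h. Tissues were KCl-washed, blotted, weighed and gamma-counted. Results are % ID/g, with variation as small-sample-corrected %CV.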

Rattus norvegicus [2] = assay: Tissue uptake (muscle) of [125I]- after administration of [125I]-labeled compound to immature female rats (n=4) in the absence of 60 microg coinjected estradiol after 2 hours; assay type: ADME, organism-based; conditions: in vivo; in short: as §1
Rattus norvegicus [3] = assay: Tissue uptake (muscle) of [125I]- after administration of [125I]-labeled compound to immature female rats (n=5) in the absence of 60 microg coinjected estradiol after 1 hour; assay type: ADME, organism-based; conditions: in vivo; in short: as §1
Rattus norvegicus [4] = assay: Tissue uptake (fat) of [125I]- after administration of [125I]-labeled compound to immature female rats (n=3) in the absence of 60 microg coinjected estradiol after 0.5 hours; assay type: ADME, organism-based; conditions: in vivo; in short: as §1
Rattus norvegicus [5] = assay: Tissue uptake (fat) of [125I]- after administration of [125I]-labeled compound to immature female rats (n=3) in the absence of 60 microg coinjected estradiol after 24 hours; assay type: ADME, organism-based; conditions: in vivo; in short: as §1
Rattus norvegicus [6] = assay: Tissue uptake (fat) of [125I]- after administration of [125I]-labeled compound to immature female rats (n=3) in the presence of 60 microg coinjected estradiol after 1 hour; assay type: ADME, organism-based; conditions: in vivo; in short: as §1
Rattus norvegicus [7] = assay: Tissue uptake (kidneys) of [125I]- after administration of [125I]-labeled compound to immature female rats (n=3) in the absence of 60 microg coinjected estradiol after 0.5 hours; assay type: ADME, organism-based, Kidney; conditions: in vivo; in short: as §1
Rattus norvegicus [8] = assay: Tissue uptake (kidneys) of [125I]- after administration of [125I]-labeled compound to immature female rats (n=4) in the absence of 60 microg coinjected estradiol after 2 hours; assay type: ADME, organism-based, Kidney; conditions: in vivo; in short: as §1
Rattus norvegicus [9] = assay: Tissue uptake (kidneys) of [125I]- after administration of [125I]-labeled compound to immature female rats (n=5) in the absence of 60 microg coinjected estradiol after 1 hour; assay type: ADME, organism-based, Kidney; conditions: in vivo; in short: as §1
Rattus norvegicus [10] = assay: Tissue uptake (liver) of [125I]- after administration of [125I]-labeled compound to immature female rats (n=3) in the absence of 60 microg coinjected estradiol after 24 hours; assay type: ADME, organism-based; conditions: in vivo; in short: as §1
Rattus norvegicus [11] = assay: Tissue uptake (liver) of [125I]- after administration of [125I]-labeled compound to immature female rats (n=3) in the presence of 60 microg coinjected estradiol after 1 hour; assay type: ADME, organism-based; conditions: in vivo; in short: as §1
Rattus norvegicus [12] = assay: Tissue uptake (liver) of [125I]- after administration of [125I]-labeled compound to immature female rats (n=4) in the absence of 60 microg coinjected estradiol after 5 hours; assay type: ADME, organism-based; conditions: in vivo; in short: as §1
Rattus norvegicus [13] = assay: Tissue uptake (liver) of [125I]- after administration of [125I]-labeled compound to immature female rats (n=5) in the absence of 60 microg coinjected estradiol after 1 hour; assay type: ADME, organism-based; conditions: in vivo; in short: as §1
Rattus norvegicus [14] = assay: Tissue uptake (lungs) of [125I]- after administration of [125I]-labeled compound to immature female rats (n=3) in the absence of 60 microg coinjected estradiol after 0.5 hours; assay type: ADME, organism-based; conditions: in vivo; in short: as §1
Rattus norvegicus [15] = assay: Tissue uptake (lungs) of [125I]- after administration of [125I]-labeled compound to immature female rats (n=3) in the absence of 60 microg coinjected estradiol after 24 hours; assay type: ADME, organism-based; conditions: in vivo; in short: as §1
Rattus norvegicus [16] = assay: Tissue uptake (lungs) of [125I]- after administration of [125I]-labeled compound to immature female rats (n=4) in the absence of 60 microg coinjected estradiol after 2 hours; assay type: ADME, organism-based; conditions: in vivo; in short: as §1
Rattus norvegicus [17] = assay: Tissue uptake (spleen) of [125I]- after administration of [125I]-labeled compound to immature female rats (n=4) in the absence of 60 microg coinjected estradiol after 2 hours; assay type: ADME, organism-based; conditions: in vivo
In short: (§2)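 Immature female Fischer rats, 24 days old, 55-60 g, unanesthetized in retention cages, got HPLC-purified n.c.a. 125I-labeled steroid (3 μCi, 111 kBq) by lateral tail vein. Dose was given in 200 μL saline with 9% ethanol and 1% Tween-80. Deep ether anesthesia, axillary artery cut; tissues KCl-washed, blotted, weighed, gamma-counted as % ID/g; variation as small-sample-corrected %CV.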

Rattus norvegicus [18] = assay: Tissue uptake (spleen) of [125I]- after administration of [125I]-labeled compound to immature female rats (n=4) in the absence of 60 microg coinjected estradiol after 5 hours; assay type: ADME, organism-based; conditions: in vivo; in short: as §2
Rattus norvegicus [19] = assay: Tissue uptake (spleen) of [125I]- after administration of [125I]-labeled compound to immature female rats (n=5) in the absence of 60 microg coinjected estradiol after 1 hour; assay type: ADME, organism-based; conditions: in vivo; in short: as §2
Rattus norvegicus [20] = assay: Tissue uptake (uterus) of [125I]- after administration of [125I]-labeled compound to immature female rats (n=4) in the absence of 60 microg coinjected estradiol after 5 hours; assay type: ADME, organism-based; conditions: in vivo; in short: as §2
Rattus norvegicus [21] = assay: Tissue uptake (uterus) of [125I]- after administration of [125I]-labeled compound to immature female rats (n=5) in the absence of 60 microg coinjected estradiol after 1 hour; assay type: ADME, organism-based; conditions: in vivo; in short: as §2
Rattus norvegicus [22] = assay: Tissue uptake (thyroid) of [125I]- after administration of [125I]-labeled compound to immature female rats (n=3) in the absence of 60 microg coinjected estradiol after 24 hours; assay type: ADME, organism-based, Thyroid gland; conditions: in vivo; in short: as §2
Rattus norvegicus [23] = assay: Tissue uptake (blood) of [125I]- after administration of [125I]-labeled compound to immature female rats (n=4) in the absence of 60 microg coinjected estradiol after 2 hours; assay type: ADME, organism-based; conditions: in vivo; in short: as §1
Rattus norvegicus [24] = assay: Tissue uptake (blood) of [125I]- after administration of [125I]-labeled compound to immature female rats (n=5) in the absence of 60 microg coinjected estradiol after 1 hour; assay type: ADME, organism-based; conditions: in vivo; in short: as §1
Rattus norvegicus [25] = assay: Tissue uptake (thyroid) of [125I]- after administration of [125I]-labeled compound to immature female rats (n=3) in the presence of 60 microg coinjected estradiol after 1 hour; assay type: ADME, organism-based, Thyroid gland; conditions: in vivo; in short: as §2
Rattus norvegicus [26] = assay: Tissue uptake (thyroid) of [125I]- after administration of [125I]-labeled compound to immature female rats (n=4) in the absence of 60 microg coinjected estradiol after 5 hours; assay type: ADME, organism-based, Thyroid gland; conditions: in vivo; in short: as §2
Rattus norvegicus [27] = assay: Tissue uptake (thyroid) of [125I]- after administration of [125I]-labeled compound to immature female rats (n=5) in the absence of 60 microg coinjected estradiol after 1 hour; assay type: ADME, organism-based, Thyroid gland; conditions: in vivo; in short: as §2
Rattus norvegicus [28] = assay: Tissue uptake (uterus) of [125I]- after administration of [125I]-labeled compound to immature female rats (n=4) in the absence of 60 microg coinjected estradiol after 2 hours; assay type: ADME, organism-based; conditions: in vivo; in short: as §2
Rattus norvegicus [29] = assay: Tissue uptake (blood) of [125I]- after administration of [125I]-labeled compound to immature female rats (n=3) in the absence of 60 microg coinjected estradiol after 0.5 hours; assay type: ADME, organism-based; conditions: in vivo; in short: as §1
[30] = molecular target: Estrogen receptor (Mus musculus) (UniProt O08537+P19785); assay: Binding affinity at murine estrogen receptor by [3H]estradiol displacement.; assay type: protein assay
Estrogen receptor (Mus musculus), sequence (O08537 whole entry, looked up): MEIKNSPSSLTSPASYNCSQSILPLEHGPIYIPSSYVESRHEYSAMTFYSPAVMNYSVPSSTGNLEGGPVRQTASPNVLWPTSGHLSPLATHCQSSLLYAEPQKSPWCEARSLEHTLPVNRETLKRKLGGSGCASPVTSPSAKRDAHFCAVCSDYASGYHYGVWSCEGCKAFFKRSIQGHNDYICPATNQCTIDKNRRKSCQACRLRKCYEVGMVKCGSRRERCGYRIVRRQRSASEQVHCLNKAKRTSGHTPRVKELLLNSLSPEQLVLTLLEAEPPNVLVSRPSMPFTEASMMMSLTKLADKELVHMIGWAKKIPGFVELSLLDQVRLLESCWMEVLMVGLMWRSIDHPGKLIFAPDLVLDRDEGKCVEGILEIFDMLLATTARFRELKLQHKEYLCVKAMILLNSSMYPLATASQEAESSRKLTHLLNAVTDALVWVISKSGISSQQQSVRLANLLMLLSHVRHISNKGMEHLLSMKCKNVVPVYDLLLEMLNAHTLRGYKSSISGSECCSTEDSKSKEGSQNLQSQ
Estrogen receptor (Mus musculus), sequence (P19785 whole entry, looked up): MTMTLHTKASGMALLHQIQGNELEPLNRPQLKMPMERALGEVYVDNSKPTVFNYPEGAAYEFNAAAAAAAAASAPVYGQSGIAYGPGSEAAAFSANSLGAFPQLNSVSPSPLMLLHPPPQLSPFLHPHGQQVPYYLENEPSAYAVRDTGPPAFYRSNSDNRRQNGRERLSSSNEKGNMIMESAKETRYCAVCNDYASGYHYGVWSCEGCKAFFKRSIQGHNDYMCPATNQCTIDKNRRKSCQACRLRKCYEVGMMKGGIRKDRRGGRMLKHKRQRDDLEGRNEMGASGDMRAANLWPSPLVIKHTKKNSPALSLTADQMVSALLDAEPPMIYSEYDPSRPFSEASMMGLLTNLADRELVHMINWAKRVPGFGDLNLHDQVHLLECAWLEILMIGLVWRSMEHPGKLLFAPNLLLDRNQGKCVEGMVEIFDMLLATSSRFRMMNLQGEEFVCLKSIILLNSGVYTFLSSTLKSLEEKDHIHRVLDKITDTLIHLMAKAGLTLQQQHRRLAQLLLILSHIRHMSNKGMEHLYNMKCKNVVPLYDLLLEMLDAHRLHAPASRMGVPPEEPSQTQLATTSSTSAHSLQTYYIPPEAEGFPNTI
In short: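 Competitive binding in murine uterine cytoplasmic extracts, incubated 18 h at 0-4 °C with 20 nM [3H]estradiol, with or without competing steroids from 2 nM to 20 μM. RBA = 100 × ratio of competitor to unlabeled estradiol concentration giving 50% competition of specific [3H]estradiol binding. Mean of three experiments with SD.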

| ID/g (Rattus norvegicus [1]) [%] | ID/g (Rattus norvegicus [2]) [%] | ID/g (Rattus norvegicus [3]) [%] | ID/g (Rattus norvegicus [4]) [%] | ID/g (Rattus norvegicus [5]) [%] | ID/g (Rattus norvegicus [6]) [%] | ID/g (Rattus norvegicus [7]) [%] | ID/g (Rattus norvegicus [8]) [%] | ID/g (Rattus norvegicus [9]) [%] | ID/g (Rattus norvegicus [10]) [%] | ID/g (Rattus norvegicus [11]) [%] | ID/g (Rattus norvegicus [12]) [%] | ID/g (Rattus norvegicus [13]) [%] | ID/g (Rattus norvegicus [14]) [%] | ID/g (Rattus norvegicus [15]) [%] | ID/g (Rattus norvegicus [16]) [%] | ID/g (Rattus norvegicus [17]) [%] | ID/g (Rattus norvegicus [18]) [%] | ID/g (Rattus norvegicus [19]) [%] | ID/g (Rattus norvegicus [20]) [%] | Structure (SMILES) | other results |
| --- | --- | --- | --- | --- | --- | --- | --- | --- | --- | --- | --- | --- | --- | --- | --- | --- | --- | --- | --- | --- | --- |
| 0.13 | 0.52 | 0.69 | 2.47 | 0.15 | 1.63 | 2.26 | 1.78 | 1.83 | 0.96 | 4.5 | 2.31 | 3.48 | 1.72 | 0.23 | 1.01 | 1.76 | 1.28 | 1.49 | 7.76 | CCO[C@H]1C[C@]2(C)[C@@H](O)[C@H](I)C[C@H]2[C@@H]2CCc3cc(O)ccc3[C@H]21 | ID/g (Rattus norvegicus [21]): 11.67%; ID/g (Rattus norvegicus [22]): 773.37%; ID/g (Rattus norvegicus [23]): 0.89%; ID/g (Rattus norvegicus [24]): 1.01%; ID/g (Rattus norvegicus [25]): 156.51%; ID/g (Rattus norvegicus [26]): 703.1%; ID/g (Rattus norvegicus [27]): 110.96%; ID/g (Rattus norvegicus [28]): 13.08%; ID/g (Rattus norvegicus [29]): 1.29%; relative binding affinity (RBA) [30]: 16.5 |
| 0.01 | 0.15 | 0.32 | 2.2 | 0.03 | 1.64 | 1.3 | 0.5 | 0.83 | 0.13 | 1.09 | 0.72 | 1.26 | 0.82 | 0.03 | 0.32 | 0.33 | 0.22 | 0.43 | 3.86 | C[C@@H]1Cc2cc(O)ccc2[C@H]2CC[C@]3(C)[C@@H](O)[C@H](I)C[C@H]3[C@H]12 | ID/g (Rattus norvegicus [21]): 5.25%; ID/g (Rattus norvegicus [22]): 334.84%; ID/g (Rattus norvegicus [23]): 0.32%; ID/g (Rattus norvegicus [24]): 0.38%; ID/g (Rattus norvegicus [25]): 43.5%; ID/g (Rattus norvegicus [26]): 320.54%; ID/g (Rattus norvegicus [27]): 45.15%; ID/g (Rattus norvegicus [28]): 6.35%; ID/g (Rattus norvegicus [29]): 0.45%; relative binding affinity (RBA) [30]: 55.2 |
